Data taken from ChEMBL document CHEMBL1137787 (J Med Chem, 2009).
Blank lines part the entries; values can stand above or below the compound they belong to. Activity calls are given as the source filed them. No cut-off for these calls is given here.

Legend:
[1] = target: T1, Metabotropic glutamate receptor 5 (Rattus norvegicus, UniProt P31424); experiment: (§1) Positive allosteric modulator activity at rat mGlu5 receptor expressed in HEK293 cells assessed as potentiation of glutamate-induced response relative to glutamate; assay type: cell-based
T1 sequence (P31424 whole entry): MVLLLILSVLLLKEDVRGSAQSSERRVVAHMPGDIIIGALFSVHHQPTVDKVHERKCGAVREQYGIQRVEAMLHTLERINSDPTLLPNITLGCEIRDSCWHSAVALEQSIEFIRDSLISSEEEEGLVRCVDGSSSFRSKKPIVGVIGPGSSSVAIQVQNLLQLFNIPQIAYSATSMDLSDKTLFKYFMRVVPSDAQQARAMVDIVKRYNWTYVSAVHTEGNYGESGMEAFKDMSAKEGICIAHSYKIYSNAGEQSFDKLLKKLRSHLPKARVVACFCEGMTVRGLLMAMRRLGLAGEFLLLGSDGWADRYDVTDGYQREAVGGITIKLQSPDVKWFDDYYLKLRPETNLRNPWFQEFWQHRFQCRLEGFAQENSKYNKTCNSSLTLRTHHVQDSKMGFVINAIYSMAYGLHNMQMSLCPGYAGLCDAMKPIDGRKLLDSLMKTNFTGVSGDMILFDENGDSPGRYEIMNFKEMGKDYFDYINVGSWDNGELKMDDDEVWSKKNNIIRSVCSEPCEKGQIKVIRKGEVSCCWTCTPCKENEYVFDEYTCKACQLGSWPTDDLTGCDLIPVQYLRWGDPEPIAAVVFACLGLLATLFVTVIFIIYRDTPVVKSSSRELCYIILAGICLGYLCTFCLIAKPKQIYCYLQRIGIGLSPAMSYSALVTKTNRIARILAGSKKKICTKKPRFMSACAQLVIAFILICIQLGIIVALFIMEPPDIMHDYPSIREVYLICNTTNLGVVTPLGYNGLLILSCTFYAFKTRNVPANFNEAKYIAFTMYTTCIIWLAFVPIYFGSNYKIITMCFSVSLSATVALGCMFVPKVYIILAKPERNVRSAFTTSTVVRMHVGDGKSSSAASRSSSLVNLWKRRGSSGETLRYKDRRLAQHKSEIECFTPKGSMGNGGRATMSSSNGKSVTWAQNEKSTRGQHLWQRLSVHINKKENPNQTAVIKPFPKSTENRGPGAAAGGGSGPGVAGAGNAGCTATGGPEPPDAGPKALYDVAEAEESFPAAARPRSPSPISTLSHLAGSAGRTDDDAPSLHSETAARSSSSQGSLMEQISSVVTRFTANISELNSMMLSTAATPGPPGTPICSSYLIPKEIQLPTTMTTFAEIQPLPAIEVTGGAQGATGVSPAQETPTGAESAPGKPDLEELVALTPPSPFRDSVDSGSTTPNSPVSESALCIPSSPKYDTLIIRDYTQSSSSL

[2] = target: Metabotropic glutamate receptor 5 (Rattus norvegicus) (UniProt P31424); experiment: Positive allosteric modulator activity at rat mGlu5 receptor expressed in HEK293 cells assessed as fold shift in glutamate induced response at 10 uM; assay type: cell-based
Sequence of Metabotropic glutamate receptor 5 (Rattus norvegicus) (P31424 21-1203 limits assumed): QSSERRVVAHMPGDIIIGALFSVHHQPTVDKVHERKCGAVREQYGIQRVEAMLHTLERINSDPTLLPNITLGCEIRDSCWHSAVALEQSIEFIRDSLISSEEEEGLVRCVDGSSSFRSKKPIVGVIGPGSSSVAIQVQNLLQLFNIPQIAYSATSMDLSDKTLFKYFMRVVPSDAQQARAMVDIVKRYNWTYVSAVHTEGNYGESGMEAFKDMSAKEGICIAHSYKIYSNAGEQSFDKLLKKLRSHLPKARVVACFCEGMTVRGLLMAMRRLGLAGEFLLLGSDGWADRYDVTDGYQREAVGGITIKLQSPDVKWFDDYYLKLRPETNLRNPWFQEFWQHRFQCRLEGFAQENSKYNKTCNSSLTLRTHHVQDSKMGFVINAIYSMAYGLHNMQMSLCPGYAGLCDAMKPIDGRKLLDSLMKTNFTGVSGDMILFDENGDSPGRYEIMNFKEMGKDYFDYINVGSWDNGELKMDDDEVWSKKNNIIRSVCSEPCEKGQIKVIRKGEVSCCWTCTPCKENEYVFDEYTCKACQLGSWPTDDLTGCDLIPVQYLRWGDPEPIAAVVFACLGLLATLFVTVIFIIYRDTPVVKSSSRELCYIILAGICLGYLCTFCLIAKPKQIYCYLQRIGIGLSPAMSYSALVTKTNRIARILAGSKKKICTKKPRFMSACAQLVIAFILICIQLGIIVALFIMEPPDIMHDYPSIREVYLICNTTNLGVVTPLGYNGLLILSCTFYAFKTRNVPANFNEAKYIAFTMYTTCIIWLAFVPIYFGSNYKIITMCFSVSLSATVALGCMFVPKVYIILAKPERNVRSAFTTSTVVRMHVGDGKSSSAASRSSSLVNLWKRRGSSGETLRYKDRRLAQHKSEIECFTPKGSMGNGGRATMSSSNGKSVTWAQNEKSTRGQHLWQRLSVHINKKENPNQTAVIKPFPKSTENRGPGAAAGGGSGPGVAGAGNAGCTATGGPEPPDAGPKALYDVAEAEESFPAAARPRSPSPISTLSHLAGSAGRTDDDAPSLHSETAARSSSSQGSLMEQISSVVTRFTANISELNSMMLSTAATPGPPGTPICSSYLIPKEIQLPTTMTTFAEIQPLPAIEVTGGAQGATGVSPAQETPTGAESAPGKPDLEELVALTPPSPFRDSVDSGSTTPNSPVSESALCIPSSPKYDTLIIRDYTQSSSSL

[3] = target: T1, Metabotropic glutamate receptor 5; experiment: Antagonist activity at rat mGlu5 receptor expressed in HEK293 cells assessed as inhibition of glutamate-induced response; assay type: functional, cell-based
[4] = target: Metabotropic glutamate receptor 5 (Rattus norvegicus) (UniProt P31424); experiment: Antagonist activity at rat mGlu5 receptor expressed in HEK293 cells assessed as inhibition of glutamate-induced response at 10 uM; assay type: functional, cell-based; set-up: scale not given: the % may be the effect or the level left
[5] = target: Metabotropic glutamate receptor 5 (Rattus norvegicus) (UniProt P31424); experiment: as §1; assay type: cell-based
[6] = target: Metabotropic glutamate receptor 3 (Homo sapiens, UniProt Q14832); experiment: Antagonist activity at mGlu3 receptor; assay type: functional
Sequence of Metabotropic glutamate receptor 3 (Q14832 whole entry): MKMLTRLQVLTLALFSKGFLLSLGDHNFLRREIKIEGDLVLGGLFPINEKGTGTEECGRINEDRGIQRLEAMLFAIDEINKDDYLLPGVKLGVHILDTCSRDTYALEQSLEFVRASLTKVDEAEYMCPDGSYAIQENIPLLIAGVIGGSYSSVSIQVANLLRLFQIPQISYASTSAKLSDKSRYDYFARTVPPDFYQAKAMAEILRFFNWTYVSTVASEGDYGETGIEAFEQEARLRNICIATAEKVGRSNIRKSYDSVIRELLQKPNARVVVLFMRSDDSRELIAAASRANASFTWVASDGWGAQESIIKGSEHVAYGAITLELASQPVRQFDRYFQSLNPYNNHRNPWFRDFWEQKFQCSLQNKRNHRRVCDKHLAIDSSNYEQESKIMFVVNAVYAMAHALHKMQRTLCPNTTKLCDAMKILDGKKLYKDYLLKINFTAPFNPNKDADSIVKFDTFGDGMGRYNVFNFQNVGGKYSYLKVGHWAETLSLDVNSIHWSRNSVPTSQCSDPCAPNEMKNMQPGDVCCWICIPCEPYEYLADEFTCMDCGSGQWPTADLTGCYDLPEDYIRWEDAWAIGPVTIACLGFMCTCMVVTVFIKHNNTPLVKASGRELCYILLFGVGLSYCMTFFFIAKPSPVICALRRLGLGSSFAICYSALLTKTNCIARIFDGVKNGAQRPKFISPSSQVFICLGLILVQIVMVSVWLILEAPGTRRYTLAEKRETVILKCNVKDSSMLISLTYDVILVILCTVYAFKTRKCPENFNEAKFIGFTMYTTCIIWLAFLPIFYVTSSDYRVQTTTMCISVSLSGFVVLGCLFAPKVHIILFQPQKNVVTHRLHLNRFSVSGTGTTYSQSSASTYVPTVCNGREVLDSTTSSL

[7] = target: Metabotropic glutamate receptor 8 (Homo sapiens, UniProt O00222); experiment: Antagonist activity at mGlu8 receptor; assay type: functional
[8] = target: Metabotropic glutamate receptor 1 (Homo sapiens, UniProt Q13255); experiment: Antagonist activity at mGlu1 receptor; assay type: functional
Rattus norvegicus [9] = experiment: Antipsychotic activity in Sprague-Dawley rat assessed as reversal of amphetamine-induced hyperlocomotion administered ip 30 mins before amphetamine-challenge; assay type: functional, organism-based
Summary of the method: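 Rats were given the test compound i.p. at 3, 10 or 30 mg/kg in 10% Tween 80 vehicle. Thirty minutes later they received amphetamine, 1 mg/kg s.c. Locomotor activity was then measured. Test compound or vehicle alone was also assessed without amphetamine.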

[10] = target: Metabotropic glutamate receptor 2 (Homo sapiens, UniProt Q14416); experiment: Antagonist activity at mGlu2 receptor; assay type: functional
Sequence of Metabotropic glutamate receptor 2 (Q14416 whole entry): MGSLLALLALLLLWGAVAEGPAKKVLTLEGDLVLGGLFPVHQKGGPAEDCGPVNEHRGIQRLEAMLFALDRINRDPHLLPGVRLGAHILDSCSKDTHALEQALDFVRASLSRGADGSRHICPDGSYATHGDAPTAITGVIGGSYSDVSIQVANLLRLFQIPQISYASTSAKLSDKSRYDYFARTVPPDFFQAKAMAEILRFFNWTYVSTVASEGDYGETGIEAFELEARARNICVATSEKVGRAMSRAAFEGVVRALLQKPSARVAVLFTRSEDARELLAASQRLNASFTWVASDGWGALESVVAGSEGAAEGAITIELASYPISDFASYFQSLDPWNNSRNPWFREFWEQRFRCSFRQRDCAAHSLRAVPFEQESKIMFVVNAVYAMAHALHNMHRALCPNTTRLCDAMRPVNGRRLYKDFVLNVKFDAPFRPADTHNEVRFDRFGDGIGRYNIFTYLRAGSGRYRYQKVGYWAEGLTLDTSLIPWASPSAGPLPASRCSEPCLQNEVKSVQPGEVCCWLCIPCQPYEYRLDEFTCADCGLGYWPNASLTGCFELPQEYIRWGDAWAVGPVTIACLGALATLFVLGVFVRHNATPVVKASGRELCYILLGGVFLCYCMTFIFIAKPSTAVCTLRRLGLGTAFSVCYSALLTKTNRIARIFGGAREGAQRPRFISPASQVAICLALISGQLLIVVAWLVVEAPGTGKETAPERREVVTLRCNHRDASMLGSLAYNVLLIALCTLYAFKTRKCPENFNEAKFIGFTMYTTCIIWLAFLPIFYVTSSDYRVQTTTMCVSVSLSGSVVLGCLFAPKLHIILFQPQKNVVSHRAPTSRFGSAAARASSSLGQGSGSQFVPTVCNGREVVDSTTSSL

[11] = target: Metabotropic glutamate receptor 7 (Homo sapiens, UniProt Q14831); experiment: Antagonist activity at mGlu7 receptor; assay type: functional
Sequence of Metabotropic glutamate receptor 7 (Q14831 whole entry): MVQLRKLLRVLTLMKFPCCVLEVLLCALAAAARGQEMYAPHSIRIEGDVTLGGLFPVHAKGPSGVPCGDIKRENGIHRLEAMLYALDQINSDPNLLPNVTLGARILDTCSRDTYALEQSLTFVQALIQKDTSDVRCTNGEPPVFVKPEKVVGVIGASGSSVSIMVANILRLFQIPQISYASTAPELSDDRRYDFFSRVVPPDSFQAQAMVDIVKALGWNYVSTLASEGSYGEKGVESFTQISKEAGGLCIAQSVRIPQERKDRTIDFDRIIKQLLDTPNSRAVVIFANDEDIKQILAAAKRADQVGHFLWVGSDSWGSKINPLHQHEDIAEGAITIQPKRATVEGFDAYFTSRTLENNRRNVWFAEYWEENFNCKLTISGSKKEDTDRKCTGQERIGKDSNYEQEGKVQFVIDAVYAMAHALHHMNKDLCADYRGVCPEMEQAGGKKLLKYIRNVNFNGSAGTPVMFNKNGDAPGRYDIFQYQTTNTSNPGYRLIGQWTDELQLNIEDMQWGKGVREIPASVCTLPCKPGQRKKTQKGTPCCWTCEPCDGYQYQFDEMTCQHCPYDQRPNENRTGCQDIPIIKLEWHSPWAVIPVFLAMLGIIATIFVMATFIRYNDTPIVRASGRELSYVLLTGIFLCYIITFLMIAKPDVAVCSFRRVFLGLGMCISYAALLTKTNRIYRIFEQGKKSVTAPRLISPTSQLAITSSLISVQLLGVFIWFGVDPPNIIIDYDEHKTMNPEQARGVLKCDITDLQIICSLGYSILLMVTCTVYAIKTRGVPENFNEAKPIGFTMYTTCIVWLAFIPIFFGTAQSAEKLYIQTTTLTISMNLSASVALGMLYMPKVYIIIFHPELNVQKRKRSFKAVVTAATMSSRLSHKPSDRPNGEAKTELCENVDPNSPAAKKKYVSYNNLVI

Rattus norvegicus [12] = experiment: Anxiolytic activity against ip dosed Sprague-Dawley rat Geller-Seifter conflict model assessed as increase in punished response; assay type: functional, organism-based
Summary of the method: (§2)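 Modified Geller-Seifter conflict schedule with punished and unpunished components. Animals were tested on 1, 3, 10 and 30 mg/kg and on vehicle. Read-out was the number of responses in each component, as mean ± SEM for eighteen animals. Analysis used ANOVA with Newman-Keuls post hoc comparison to vehicle.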

Rattus norvegicus [13] = experiment: Anxiolytic activity against Sprague-Dawley rat Geller-Seifter conflict model assessed as increase punished response rate at 30 mg/kg, ip; assay type: functional; conditions: route intraperitoneal; summary of the method: as §2
[14] = target: Metabotropic glutamate receptor 4 (Homo sapiens, UniProt Q14833); experiment: Antagonist activity at mGlu4 receptor; assay type: functional

Structure (SMILES): CSc1ncc(C#Cc2ccccc2)cn1
fold change (FC) [2]: 11
EC50 ([1]; read-out: EC50): 120 nM

Structure (SMILES): C(#Cc1ncccn1)c1ccccc1
IC50 ([3]; read-out: IC50): 195 nM
Activity [4]: 100%

Structure (SMILES): CCNc1ncc(C#Cc2ccccc2)cn1
EC50 ([1]; hek293): Not Active

Structure (SMILES): CSc1ncc(C#Cc2cccc(C)c2)cn1
EC50 ([1]; hek293): Not Active

Structure (SMILES): Cc1ccc(C#Cc2ncccn2)cc1
Activity [5]: inactive
IC50 ([3]; read-out: IC50): > 10000 nM

Structure (SMILES): Cc1ncc(C#Cc2ccccc2)cn1
EC50 ([1]; hek293): Not Active

Structure (SMILES): C(#Cc1cncnc1)c1ccccc1
Activity [5]: 29%
IC50 ([3]; read-out: IC50): 486 nM

Structure (SMILES): CCNc1ncc(C#Cc2cccc(C)c2)cn1
EC50 ([1]; hek293): Not Active

Structure (SMILES): COc1ncc(C#Cc2cccc(C)c2)cn1
EC50 ([1]; hek293): Not Active

Structure (SMILES): COc1ncc(C#Cc2ccccc2)cn1
EC50 ([1]; hek293): Not Active

Structure (SMILES): CNc1ncc(C#Cc2ccccc2)cn1
IC50 [6]: > 10000 nM
IC50 [7]: > 10000 nM
IC50 [8]: > 10000 nM
Activity (Rattus norvegicus [9]): Dose-dependent effect
fold change (FC) [2]: 15
EC50 ([1]; read-out: EC50): 14.3 nM
IC50 [10]: > 10000 nM
IC50 [11]: > 10000 nM

Structure (SMILES): CNc1ncc(C#Cc2cccc(C)c2)cn1
fold change (FC) [2]: 5.9
EC50 ([1]; read-out: EC50): 21.1 nM

Structure (SMILES): Cc1cccc(C#Cc2cncnc2)c1
IC50 ([3]; read-out: IC50): 7.5 nM

Structure (SMILES): CCc1ncc(C#Cc2cccc(C)c2)cn1
EC50 ([1]; hek293): Not Active

Structure (SMILES): CCOc1ncc(C#Cc2cccc(C)c2)cn1
IC50 ([3]; read-out: IC50): 21.1 nM
Activity [4]: 100%

Structure (SMILES): CCc1ncc(C#Cc2ccccc2)cn1
EC50 ([1]; hek293): Not Active

Structure (SMILES): Cc1cccc(C#Cc2ncccn2)c1
IC50 [6]: > 10000 nM
Activity (Rattus norvegicus [12]): Dose-dependent effect
IC50 [7]: > 10000 nM
IC50 [8]: > 10000 nM
Activity (Rattus norvegicus [13]): 300%
IC50 ([3]; read-out: IC50): 10.8 nM
IC50 [10]: > 10000 nM
IC50 [14]: > 10000 nM
Activity [4]: 100%
IC50 [11]: > 10000 nM

Structure (SMILES): CCOc1ncc(C#Cc2ccccc2)cn1
IC50 ([3]; hek293): Not Active

Structure (SMILES): Cc1cccc(C#Cc2cnc(C)nc2)c1
EC50 ([1]; hek293): Not Active

Now from value to compound:

EC50 ([1]; hek293): Not Active
Structure (SMILES): CCc1ncc(C#Cc2ccc(C)cc2)cn1

EC50 ([1]; hek293): Not Active
Structure (SMILES): COc1ncc(C#Cc2ccc(C)cc2)cn1

fold change (FC) [2]: 6
EC50 ([1]; read-out: EC50): 247 nM
Structure (SMILES): CC(C)(C)c1ncc(C#Cc2ccccc2)cn1

EC50 ([1]; hek293): Not Active
Structure (SMILES): Cc1ccc(C#Cc2cnc(C)nc2)cc1

fold change (FC) [2]: 4.2
Structure (SMILES): Cc1ccc(C#Cc2cncnc2)cc1

IC50 ([3]; hek293): Not Active
Structure (SMILES): CCOc1ncc(C#Cc2ccc(C)cc2)cn1

fold change (FC) [2]: 5.7
EC50 ([1]; read-out: EC50): 704 nM
Structure (SMILES): CNc1ncc(C#Cc2ccc(C)cc2)cn1

EC50 ([1]; hek293): Not Active
Structure (SMILES): CSc1ncc(C#Cc2ccc(C)cc2)cn1

EC50 ([1]; hek293): Not Active
Structure (SMILES): CCNc1ncc(C#Cc2ccc(C)cc2)cn1

EC50 ([1]; hek293): Not Active
Structure (SMILES): Cc1ccc(C#Cc2cnc(C(C)(C)C)nc2)cc1

EC50 ([1]; hek293): Not Active
Structure (SMILES): Cc1cccc(C#Cc2cnc(C(C)(C)C)nc2)c1
